{"data": "Results gathered from unrelated publications", "NPSR1": "Neuropeptide S receptor (NPSR1, Homo sapiens, UniProt Q6W5P4)", "NQO2": "Ribosyldihydronicotinamide dehydrogenase [quinone] (NQO2, Homo sapiens, UniProt P16083)", "MC4R": "Melanocortin receptor 4 (MC4R, Homo sapiens, UniProt P32245)", "SLC6A2": "Sodium-dependent noradrenaline transporter (SLC6A2, Homo sapiens, UniProt P23975)", "GRB2": "Growth factor receptor-bound protein 2 (GRB2, Homo sapiens, UniProt P62993)", "note": "Each line is one published result; the experiments were not run side by side."}
{"SMILES": "COc1ccc(C2c3c(ncn(CCc4ccccc4)c3=N)Oc3ccc4ccccc4c32)cc1OC (centres unmarked)", "target": "NPSR1", "assay": "calcium signal, antagonist", "endpoint": "IC50", "value": "> 30 µM"}
{"SMILES": "Nc1ncnc2c1ncn2[C@@H]1O[C@H](COP(=O)(O)OP(=O)(O)OP(=O)(O)O)[C@@H](O)[C@H]1O", "target": "dnaA (Escherichia coli, UniProt P03004)", "assay": "binding", "endpoint": "Kd", "value": "0.04 µM"}
{"SMILES": "COc1cccc(C2c3c(ncn(-c4ccccc4Cl)c3=N)Oc3ccc4ccccc4c32)c1 (centres unmarked)", "target": "NPSR1", "assay": "calcium signal, antagonist", "endpoint": "IC50", "value": "5.51 µM"}
{"SMILES": "NC(=O)N1c2ccccc2C=Cc2ccccc21", "target": "NQO2", "assay": "enzyme activity, inhibitor", "endpoint": "Ki", "value": "> 500 µM"}
{"SMILES": "N=c1c2c(ncn1Cc1ccccc1)Oc1ccc3ccccc3c1C2c1ccccc1 (centres unmarked)", "target": "NPSR1", "assay": "calcium signal, antagonist", "endpoint": "IC50", "value": "> 30 µM"}
{"SMILES": "CCCC[C@H](NC(=O)[C@H](CO)NC(=O)[C@H](Cc1ccc(O)cc1)NC(=O)[C@H](CO)NC(C)=O)C(=O)N[C@@H](CCC(=O)O)C(=O)N[C@@H](Cc1c[nH]cn1)C(=O)N[C@@H](C)C(=O)N[C@@H](CCCNC(=N)N)C(=O)N[C@@H](Cc1c[nH]c2ccccc12)C(=O)NCC(=O)N[C@@H](CCCCN)C(=O)N1CCC[C@H]1C(=O)N[C@H](C(=O)NCC(=O)N[C@@H](CCCCN)C(=O)N[C@@H](CCCCN)C(=O)N[C@@H](CCCNC(=N)N)C(N)=O)C(C)C", "target": "MC4R", "assay": "ligand displacement in cells, radioligand", "endpoint": "Ki", "value": "> 1 µM"}
{"SMILES": "CCOC(=O)[C@@]12C[C@@H]1[C@@H](n1ccc3c(NCCc4ccccc4)nc(C#Cc4ccccc4)nc31)[C@H](O)[C@@H]2O", "target": "SLC6A2", "assay": "ligand displacement, radioligand", "endpoint": "Ki", "value": "2.82 µM"}
{"SMILES": "Clc1ccc2c(c1)N(CCCN1CCN(CCCc3ccccc3)CC1)c1ccccc1S2", "target": "Trypanothione reductase (TPR, Trypanosoma cruzi, UniProt P28593)", "assay": "enzyme activity, inhibitor, absorbance", "endpoint": "Ki", "value": "0.331 µM"}
{"SMILES": "CC(C)C[C@H](NC(=O)[C@H](Cc1c[nH]cn1)NC(=O)[C@H](CCCNC(=N)N)NC(=O)[C@H](CCCNC(=N)N)NC(=O)[C@@H](NC(=O)CNC(=O)[C@H](Cc1c[nH]cn1)NC(=O)[C@@H]1CCCN1C(=O)[C@H](CO)NC(=O)[C@@H]1CCCN1)[C@@H](C)O)C(=O)N1CCC[C@H]1C(=O)N[C@@H](CO)C(=O)N1CCC[C@H]1C(=O)N1CCC[C@H]1C(=O)O", "target": "GRB2", "assay": "binding, NMR", "conditions": "pH 7.6", "endpoint": "Kd", "value": "400 µM"}
{"SMILES": "COc1cccc(C2c3c(ncn(Cc4cccs4)c3=N)Oc3ccc4ccccc4c32)c1 (centres unmarked)", "target": "NPSR1", "assay": "cAMP, antagonist, TR-FRET", "endpoint": "IC50", "value": "19.4 µM"}
{"SMILES": "CNC(=O)[C@@]12C[C@@H]1[C@@H](n1cnc3c(NC4CC4c4ccccc4)nc(C#Cc4ccccc4)nc31)[C@H](O)[C@@H]2O (mixture of isomers)", "target": "SLC6A2", "assay": "ligand displacement, radioligand", "endpoint": "Ki", "value": "2.31 µM"}
{"SMILES": "COc1cccc(C2c3c(ncn(-c4ccc(Br)cc4)c3=N)Oc3ccc4ccccc4c32)c1 (centres unmarked)", "target": "NPSR1", "assay": "cAMP, antagonist, TR-FRET", "endpoint": "IC50", "value": "15.4 µM"}
{"SMILES": "CCN(CC)Cc1cc(Nc2ccnc3cc(Cl)ccc23)ccc1O", "target": "NQO2", "assay": "enzyme activity, inhibitor", "endpoint": "Ki", "value": "160 µM"}
{"SMILES": "N=c1c2c(ncn1CCc1ccccc1)Oc1ccc3ccccc3c1C2c1ccccc1 (centres unmarked)", "target": "NPSR1", "assay": "calcium signal, antagonist", "endpoint": "IC50", "value": "3.48 µM"}
{"SMILES": "CC(C)[C@@H](CC[C@@H](C)[C@H]1CC[C@H]2[C@@H]3[C@H](O)C[C@H]4C[C@@H](NCCCNCCCCNCCCN)CC[C@]4(C)[C@H]3CC[C@]12C)OS(=O)(=O)O", "target": "Tyrosine-protein phosphatase non-receptor type 12 (PTPN12, Homo sapiens, UniProt Q05209)", "assay": "enzyme activity, inhibitor", "endpoint": "Ki", "value": "40 µM"}
{"SMILES": "O=C(O)Cc1ccccc1Nc1c(Cl)cccc1Cl", "target": "NQO2", "assay": "enzyme activity, inhibitor", "endpoint": "Ki", "value": "> 1000 µM"}
{"SMILES": "O=c1ccc2ccccc2o1", "target": "GRB2", "assay": "binding, fluorescence", "endpoint": "Kd", "value": "5.56 µM"}
{"SMILES": "CC[C@H](C)[C@H](NC(=O)CN)C(=O)N[C@H](C(=O)N[C@@H](CC(N)=O)C(=O)N[C@H](C(=O)N[C@@H](CC(C)C)C(=O)N[C@@H](CCC(N)=O)C(=O)N[C@@H](CCCCN)C(=O)N[C@@H](Cc1ccc(O)cc1)C(=O)N[C@@H](Cc1ccc(O)cc1)C(=O)N[C@@H](CO)C(=O)N[C@@H](CCCNC(=N)N)C(=O)N[C@H](C(=O)N[C@@H](CCCNC(=N)N)C(=O)NCC(=O)NCC(=O)N[C@@H](CCCNC(=N)N)C(=O)N[C@@H](CO)C(=O)N[C@@H](C)C(=O)N[C@H](C(=O)N[C@@H](CC(C)C)C(=O)N[C@@H](CO)C(=O)N[C@H]1CSSC[C@@H](C(=O)N[C@@H](CCCNC(=N)N)C(=O)N[C@@H](CCCNC(=N)N)C(=O)N[C@@H](CCCCN)C(=O)N[C@@H](CCCCN)C(N)=O)NC(=O)[C@H](CO)NC(=O)[C@H](CCCCN)NC(=O)[C@H](CCCNC(=N)N)NC(=O)CNC(=O)[C@H](CCCNC(=N)N)NC(=O)[C@H]([C@@H](C)O)NC(=O)[C@H](CO)NC(=O)[C@H](CO)NC(=O)[C@H](CCCCN)NC(=O)CNC(=O)[C@H]([C@@H](C)CC)NC(=O)[C@H](CCC(N)=O)NC(=O)[C@H](CCC(=O)O)NC(=O)[C@H](CCC(=O)O)NC(=O)[C@H](CCCCN)NC(=O)[C@@H]2CCCN2C(=O)[C@H](CC(C)C)NC1=O)C(C)C)C(C)C)[C@@H](C)O)[C@@H](C)CC", "target": "MC4R", "assay": "ligand displacement in cells", "endpoint": "Ki", "value": "0.292 µM"}
{"SMILES": "Cc1cccc(Nc2ccccc2C(=O)O)c1C", "target": "NQO2", "assay": "enzyme activity, inhibitor, absorbance", "endpoint": "Ki", "value": "> 500 µM"}
{"SMILES": "CCOC(=O)c1ccccc1", "target": "Or67a (Drosophila melanogaster, UniProt Q9VT08)", "assay": "binding, MST", "endpoint": "Kd", "value": "~0.5 µM"}
{"SMILES": "COc1ccc(C2c3c(N)nc(Cc4ccccc4)nc3Oc3ccc4ccccc4c32)cc1OC (centres unmarked)", "target": "NPSR1", "assay": "cAMP, antagonist, TR-FRET", "endpoint": "IC50", "value": "77.2 µM"}
{"SMILES": "Cc1cnc(-c2ccc(-c3ccc(NC(=O)Nc4c(F)cc(F)cc4F)cc3F)c3c2C(=O)NC3)[nH]1", "target": "Dual specificity mitogen-activated protein kinase kinase 5 (MAP2K5, Homo sapiens, UniProt Q13163)", "assay": "binding, competition with immobilised ligand", "endpoint": "Kd", "value": "0.0008 µM"}
{"SMILES": "CCN(CC)CCCC(C)Nc1cnc(C(=O)Nc2ccc(Cl)c3cccnc23)cn1 (centres unmarked)", "target": "Muscarinic acetylcholine receptor M5 (CHRM5, Homo sapiens, UniProt P08912)", "assay": "cell-free assay, radioligand", "endpoint": "Ki", "value": "0.219 µM"}
{"SMILES": "CC(C)C1=Cc2ccc3c(c2C(=O)C1=O)CCCC3(C)C", "target": "Cholinesterase (BCHE, Homo sapiens, UniProt P06276)", "assay": "enzyme activity, inhibitor", "endpoint": "Ki", "value": "> 100 µM"}
{"SMILES": "Nc1ncnc2c1ncn2[C@@H]1O[C@H](COP(=O)(O)OP(=O)(O)OP(=O)(O)OP(=O)(O)OP(=O)(O)OC[C@H]2O[C@@H](n3cnc4c(N)ncnc43)[C@H](O)[C@@H]2O)[C@@H](O)[C@H]1O", "target": "adk (Escherichia coli, UniProt P69441)", "assay": "binding, ITC", "endpoint": "Kd", "value": "0.354 µM"}
{"SMILES": "COc1ccc(-c2nsc(NC(=O)[C@@H]3C[C@H]3C)c2C)cc1", "target": "Metabotropic glutamate receptor 3 (GRM3, Homo sapiens, UniProt Q14832)", "assay": "calcium signal, agonist", "endpoint": "EC50", "value": "> 25 µM"}
